Most compounds without a hit are left out; they make up all but 3.5% or so of the library.
RGS4 pot = RGS4 potentiation or activation | AID 463111 | HEK293 M3R/inducible RGS4, carbachol calcium flux Fluo4; stronger effect = lower value | B-score at 10 µM | actives 0.92% (n = 310,000);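 active = B-score of the integrated calcium signal more than 4 SD below the library mean, with starting fluorescence not abnormally high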;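 also: negative B-score means reduced calcium response which marks RGS4 activation or potentiation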
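test system = M3R-expressing HEK293 line, RGS4 induced by doxycycline | probe or stimulus = carbachol at ECmax as muscarinic agonist stimulus | timing = dye loading 30 min 37 °C, buffer rest 30 min RT | signal = calcium dye Fluo4 fluorescence | evaluation = B score from integrated fluorescence ratio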
MrgX1 antagonist = human MrgX1 receptor antagonism, primary screen; Q96LB2; MRGX1-HEK293 calcium flux, Fluo-4, BAM8-22 antagonism; stronger effect = lower value; B-score at 10 µM; actives 1.3% (n = 310,000); AID 588676;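 active = calcium-response B-score plate-corrected more than 3 library SD below zero, starting fluorescence within 5 deviations, no agonist response on first addition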;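 also: peak minus trough fluorescence over baseline after final BAM8-22 challenge near maximal dose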
Target sequence (Q96LB2 whole entry, looked up): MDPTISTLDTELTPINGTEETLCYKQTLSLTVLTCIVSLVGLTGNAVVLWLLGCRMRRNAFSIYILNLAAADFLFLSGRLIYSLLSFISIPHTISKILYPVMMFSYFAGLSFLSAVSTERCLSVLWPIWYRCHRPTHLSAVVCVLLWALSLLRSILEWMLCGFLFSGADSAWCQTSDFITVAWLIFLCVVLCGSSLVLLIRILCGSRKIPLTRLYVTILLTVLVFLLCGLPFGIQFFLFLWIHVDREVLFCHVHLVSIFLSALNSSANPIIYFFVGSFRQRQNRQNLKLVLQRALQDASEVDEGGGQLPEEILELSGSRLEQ
RGS4 block = inhibitors of human RGS4. HEK293 M3R/RGS4 inducible, Fluo-4 calcium flux; stronger effect = higher value; triggered by carbachol at its EC20. B-score at 10 µM. actives 0.45% (n = 310,000). AID 463165;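 active = B-score, a plate-corrected calcium signal, over three deviations above library mean, with baseline fluorescence within five deviations of library mean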;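 also: RGS4 expression induced by doxycycline in cells with stable M3 receptor; B-score is computed from the integrated fluorescence ratio over baseline after carbachol; higher B-score means a larger calcium signal and so more RGS4 inhibition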
Target sequence (P49798 whole entry, looked up): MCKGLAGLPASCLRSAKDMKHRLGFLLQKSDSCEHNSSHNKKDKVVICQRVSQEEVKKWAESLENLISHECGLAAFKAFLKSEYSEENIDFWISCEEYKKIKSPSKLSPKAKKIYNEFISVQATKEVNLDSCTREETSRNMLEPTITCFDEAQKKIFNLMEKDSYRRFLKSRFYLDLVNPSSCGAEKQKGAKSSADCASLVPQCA
MrgX1 agonist = human MrgX1 receptor agonism, primary screen. B-score at 10 µM. actives 0.44% (n = 310,000). Q96LB2. MrgX1-HEK293 cells, Fluo-4 calcium fluorescence, agonist mode; stronger effect = higher value;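 active = calcium response B-score plate-corrected fluorescence ratio at least 3 library SD, with starting fluorescence B-score inside 5 SD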
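Material – MrgX1-expressing HEK293 cells · Input – 15,000 cells seeded per well · Dosing – compound as first of three additions · Times – overnight seeding, then 1 h dark dye loading · Measured by – kinetic Fluo-4 NW fluorescence of intracellular calcium · Read-out – B-scored fluorescence response ratio · Benchmarks – positive and negative control wells on each plate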
MrgX1 allo act = allosterically activates human MrgX1 receptor signaling; MrgX1-HEK293, Fluo-4 calcium flux, FDSS; stronger effect = higher value; actives 0.63% (n = 310,000); AID 588675; B-score at 10 µM;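 active = plate-corrected calcium response at least 3 library SD above typical, normal starting fluorescence, not activating the receptor alone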;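 also: compound read alongside a low EC10 to EC30 dose of BAM8-22 agonist; peak minus trough fluorescence over baseline measured at the second addition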
MrgX1 allo conf = reconfirmed allosteric activator of human MrgX1 receptor; shares compounds with MrgX1 allo act; MrgX1-HEK293, Fluo-4 calcium fluorescence, FDSS; activation (ratio percentage), % at 10 µM; actives 13% (n = 1,200);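 active = ratio at least 3 SD above the weak peptide control, stable starting fluorescence, no direct agonism earlier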;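 also: compound followed by low BAM8-22 agonist challenge near EC20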
MrgX1 antag conf = human MrgX1 receptor antagonism, re-confirmation screen | shares compounds with MrgX1 antagonist | MrgX1-HEK293, BAM8-22 calcium flux, Fluo-4; stronger effect = lower value | remaining BAM8-22 calcium response % of control (stronger effect = lower value), % at 10 µM | actives 19% (n = 2,300);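 active = remaining agonist calcium response no higher than 100% minus 3 SD of agonist-only control wells, with starting fluorescence near control levels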;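 also: agonist BAM8-22 given at a near maximal EC90 to ECmax level; peak minus minimum fluorescence divided by baseline after agonist addition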
HEK293 Ca flux = activity in parental HEK293 cells lacking MrgX1; shares compounds with MrgX1 antagonist; Fluo-4 calcium fluorescence, FDSS; fluorescence ratio F(max-min)/F0 at 10 µM; actives 2% (n = 4,000); AID 624111;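 active = duplicate-averaged calcium fluorescence ratio at least three times the standard deviation of buffer wells, a nonspecific response in parental cells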
HEK293 Ca counter = counter-screen for MrgX1 allosteric activators: effect in parental HEK293 cells; parental HEK293 calcium flux, Fluo-4 fluorescence ratio; stronger effect = higher value; actives 0.4% (n = 4,000); shares compounds with MrgX1 antagonist; fluorescence ratio F(max-min)/F0 at 10 µM;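 active = calcium fluorescence ratio, averaged over duplicates, at least 3 SD of the buffer-well ratio, meaning a nonspecific response in receptor-free cells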;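 also: untransfected parental HEK293 lacking MrgX1 used as counterscreen for MrgX1 allosteric activators; fluorescence change taken during the second addition on a kinetic imager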
HEK293 Ca cntr2 = counter-screen for MrgX1 activators: effect in parental HEK293 cells; Fluo-4 calcium fluorescence (FDSS); stronger effect = higher value; actives 8.7% (n = 4,000); shares compounds with MrgX1 antagonist; fluorescence ratio F(max-min)/F0 at 10 µM;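 active = calcium fluorescence ratio at least three times the spread of buffer wells, meaning a non-specific response in parental cells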
Active calls of the source: *; i = inactive; x = not tested or not shown.

SMILES | RGS4 pot | MrgX1 antagonist | RGS4 block | MrgX1 agonist | MrgX1 allo act | MrgX1 allo conf | HEK293 Ca flux | HEK293 Ca counter | HEK293 Ca cntr2 | others
CN(C)C(=O)COC(=O)c1ccccc1NC(=O)c1ccco1 | i | i | i | i | i | x | x | x | x
O=C1[C@@H]2Cc3c([nH]c4ccccc34)CN2C(=O)CN1CCCCCO | i | i | i | i | i | x | x | x | x
CC(C)(C)c1ccc(-c2noc(-c3ccc4c(c3)CCO4)n2)cc1 | i | -5* | i | i | 7.4* | i | i | i | i | MrgX1 antag conf=i
Cc1c(C(=O)NC2CC(=O)N(c3ccc4c(c3)OCCO4)C2)cccc1[N+](=O)[O-] (configuration not stated) | i | i | i | i | i | x | x | x | x
COC1Cc2ccccc2N(C(=O)N2CCN(CCO)CC2)c2ccccc21 (configuration not stated) | i | i | i | i | 16* | i | i | i | i
COc1cc(/C=C2\C(=N)N3N=C(S(C)(=O)=O)SC3=NC2=O)cc(OC)c1OCCOc1ccc(C)cc1 | i | i | i | i | i | x | x | x | x
Cn1cc(/C=C/c2cc[n+](C)cc2)c2cc(F)ccc21 | i | i | i | i | i | x | x | x | x
CC(C)(C)c1ccc(C2=CC(c3ccccc3)n3ncnc3N2)cc1 (configuration not stated) | i | i | i | i | 9.3* | i | i | i | 57*
c1ccc(Sc2ncnc3c2oc2ccccc23)cc1 | i | i | i | i | 12* | 22%* | i | i | i
O=C(c1ccccc1)c1ccc(CN2C(=O)c3ccccc3C2=O)o1 | i | -5.2* | i | i | i | x | i | i | i | MrgX1 antag conf=i
O=C(CCSc1ccc(Cl)cc1)NC1CCCC1 | i | i | i | i | i | x | x | x | x
CC1(C)Cc2cccc(Oc3ccc(S(=O)(=O)N4CCCCC4)cn3)c2O1 | i | i | i | i | 11* | i | i | i | i
Cc1cc(/C=C2\Cc3ccccc3C2=O)c(C)n1-c1ccccc1 | i | i | i | i | 25* | i | i | i | i
Cc1cccc(C(=O)NC(=S)NCc2ccccc2)c1 | i | i | i | i | i | x | x | x | x
Cn1c(=O)c2[nH]c(SCC(=O)c3ccc(F)cc3)nc2n(C)c1=O | i | i | i | i | i | x | x | x | x
COc1ccc(-c2[nH]ncc2-c2ccc3c(c2)OCCO3)c(O)c1 | x | i | x | i | 8* | i | i | i | i
CC1=CC(C)(C)N2C(=O)C3(NCCc4c3[nH]c3ccccc43)c3cccc1c32 (configuration not stated) | i | i | i | i | i | x | x | x | x
CCCOc1ccc(-c2c(C(=O)N/N=C/c3cccs3)nnn2-c2nonc2N)cc1 | i | i | i | i | i | x | x | x | x
COc1ccc(-c2cc(C(=O)N3CCN(c4ncccn4)CC3)c3ccccc3n2)c(OC)c1 | i | i | i | i | 7.4* | i | i | i | 71*
C=CCN(CC=C)S(=O)(=O)c1ccc2nc(NC(=O)C(C)C)sc2c1 | x | i | x | i | 21* | i | i | i | i
COc1ccc(NC(=O)CN2CCN(C(=S)NC3CCCC3)CC2)cc1 | i | i | i | i | i | x | x | x | x
CCOc1ccc(NC(=O)CN(C)C(=O)C2CC(=O)N(CCc3ccccc3)C2)cc1OCC (configuration not stated) | i | i | i | i | i | x | x | x | x
Cc1ccc(C(=O)N2CCCC(CCC(=O)N3CCN(c4ccccn4)CC3)C2)cc1C (configuration not stated) | i | i | i | i | 7.8* | i | i | i | i
COc1ccccc1NC(=O)NCCN1C(=O)C2C3C=CC(C3)C2C1=O (configuration not stated) | i | -7.6* | i | i | i | x | i | i | i | MrgX1 antag conf=i
O=C(c1ccc(N2CCN(C3CC(=O)N(Cc4cccs4)C3=O)CC2)cc1)c1cccnc1 (configuration not stated) | i | -5.1* | i | i | 9* | 3.0%* | i | i | i | MrgX1 antag conf=84%*
SMILES | RGS4 pot | MrgX1 antagonist | RGS4 block | MrgX1 agonist | MrgX1 allo act | MrgX1 allo conf | HEK293 Ca flux | HEK293 Ca counter | HEK293 Ca cntr2 | others
COCCn1c(C)cc(C(=O)COC(=O)c2ccc([N+](=O)[O-])o2)c1C | i | i | i | i | i | x | x | x | x
Cc1cccc(C(=O)NC(=S)N2CCN(C(=S)NC(=O)c3cccc(C)c3)CC2)c1 | i | i | i | i | i | x | x | x | x
Cc1cc(F)ccc1NC(=O)c1cnccn1 | i | i | i | i | 11* | i | i | i | i
CC(=O)Nc1ccc(NC(=O)CSc2nnc(-c3ccco3)n2Cc2ccco2)cc1 | i | i | i | i | 7* | i | i | i | i
COc1ccc(CCNc2oc(COc3ccccc3F)nc2C#N)cc1OC | x | i | x | i | i | x | x | x | x
C=C[C@H]1CN2CC[C@H]1C[C@H]2[C@H](O)c1ccnc2ccc(OC)cc12 | i | i | i | i | i | x | x | x | x
Cc1sc2nc(SCC(=O)N3CCCCC3)[nH]c(=O)c2c1C | i | -7.3* | i | i | i | x | i | i | i | MrgX1 antag conf=i
O=C(COc1ccccc1F)NC12CC3CC(CC(C3)C1)C2 | i | i | i | i | 6.6* | i | i | i | i
Cc1ccccc1S(=O)(=O)Cc1ccc(C(=O)NC(C)c2ccc3c(c2)OCCO3)o1 (configuration not stated) | i | i | i | i | i | x | x | x | x
COc1ccccc1NS(=O)(=O)c1cc(-c2cnc(C3CC3)o2)ccc1C | i | i | i | i | 14* | i | i | i | i
Cc1nc(SCC(=O)Nc2ccccc2Cl)oc1C | i | i | i | i | i | x | x | x | x

Assay outcomes as filed in PubChem.
